The text below walks through data of ChEMBL document CHEMBL1828506, “New fluorine-containing hydrazones active against MDR-tuberculosis” (Eur J Med Chem, 2011).

For assay [1], the system named is Mycobacterium tuberculosis. Briefly: Antimycobacterial activity against multidrug-resistant Mycobacterium tuberculosis A8 241 after 28 days by colony forming unit determination. The following applies: A8 241, 672 h. The format is functional. The essentials:
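Compounds added to Sula liquid medium as DMSO solutions (DMSO at most 2%), incubated at 37 °C for 28 days. MIC is the lowest concentration giving visible growth inhibition. Activity was confirmed by CFU counts after subculture onto drug-free Löwenstein-Jensen solid medium.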

Assay [2] can be described thus: Selectivity index, ratio of IC50 for human HepG2 cells to MIC for multidrug-resistant Mycobacterium tuberculosis A8 241. In kind it is functional.

In brackets after ≈: the same amount, converted by molar mass.

`O=C(N/N=C/Nc1ccc(C(=O)O)c(O)c1)c1ccc(C(F)(F)F)cc1`: in assay [1], the MIC turned out to be 0.5 µg/mL (≈ 1.36 µM). Compound `O=C(N/N=C/Nc1ccc(C(=O)O)c(O)c1)c1cccc(C(F)(F)F)c1` came in with an MIC in assay [1] of 0.5 µg/mL (≈ 1.36 µM). Take `O=C(N/N=C/Nc1ccc(C(=O)O)c(O)c1)c1ccc(F)cc1`: the MIC in assay [1] came out at 0.5 µg/mL (≈ 1.58 µM). With `O=C(N/N=C/Nc1ccc(C(=O)O)c(O)c1)c1cccc(F)c1`, the MIC in assay [1] was 0.5 µg/mL (≈ 1.58 µM). For the same compound, the “Selectivity Index” value in assay [2] was 592.64. In the same order, the values of `O=C(O)c1ccc(N/C=N/NC(=O)c2ccccc2F)cc1O` are 0.5 µg/mL (≈ 1.58 µM) and 767.77.

For the compound `O=C(N/N=C/N1CCN(c2cc3c(cc2F)c(=O)c(C(=O)O)cn3C2CC2)CC1)c1ccc(C(F)(F)F)cc1`, in assay [1], the lowest concentration to inhibit growth (MIC) was 0.5 µg/mL (≈ 0.917 µM). In addition, in assay [2], the “Selectivity Index” value was 378.41. The compound `O=C(N/N=C/N1CCN(c2cc3c(cc2F)c(=O)c(C(=O)O)cn3C2CC2)CC1)c1cccc(C(F)(F)F)c1` yielded an MIC in assay [1] of 0.5 µg/mL (≈ 0.917 µM). The “Selectivity Index” value in assay [2] is listed as 351.15. For `O=C(N/N=C/N1CCN(c2cc3c(cc2F)c(=O)c(C(=O)O)cn3C2CC2)CC1)c1ccc(F)cc1` the same measures were 0.5 µg/mL (≈ 1.01 µM) and 1268.58. For `O=C(N/N=C/N1CCN(c2cc3c(cc2F)c(=O)c(C(=O)O)cn3C2CC2)CC1)c1cccc(F)c1` the same measures were 0.5 µg/mL (≈ 1.01 µM) and 804.76. `CCn1cc(C(=O)O)c(=O)c2cc(F)c(N3CCN(/C=N/NC(=O)c4ccc(C(F)(F)F)cc4)CC3)cc21` displayed an MIC in assay [1] of 5 µg/mL (≈ 9.37 µM). Besides, in assay [2], the “Selectivity Index” value was found to be 3.98. Consider `CCn1cc(C(=O)O)c(=O)c2cc(F)c(N3CCN(/C=N/NC(=O)c4cccc(F)c4)CC3)cc21`, for which the MIC in assay [1] came out at 5 µg/mL (≈ 10.3 µM). Moreover, the “Selectivity Index” value in assay [2] is 38. Regarding `Nc1ccc(C(=O)O)c(O)c1` [AMINOSALICYLIC ACID], in assay [1], the MIC was 0.25 µg/mL (≈ 1.63 µM). In assay [1], `O=C(O)c1cn(C2CC2)c2cc(N3CCNCC3)c(F)cc2c1=O` [CIPROFLOXACIN] showed an MIC of 1.5 µg/mL (≈ 4.53 µM). Moreover, the “Selectivity Index” value in assay [2] is listed as 110.37. On to `NNC(=O)c1ccncc1` [ISONIAZID], for which, in assay [1], the MIC stood at 1 µg/mL (≈ 7.29 µM). Compound `CCn1cc(C(=O)O)c(=O)c2cc(F)c(N3CCNCC3)cc21` [NORFLOXACIN] came in with an MIC in assay [1] of 10 µg/mL (≈ 31.3 µM). The “Selectivity Index” value in assay [2] worked out at 15.87.

For orientation: MIC means the least concentration at which growth counts as inhibited. Low readings indicate greater potency, high ones weaker potency.
